Data on nine compounds can be found in ChEMBL document CHEMBL1240482, “Synthesis and antiproliferative evaluation of certain indeno[1,2-c]quinoline derivatives. Part 2” (J Med Chem, 2010).

In data set [1] the test system is PC-3. As to the kind of experiment: Cytotoxicity against human PC3 cells after 48 hrs by MTT assay. The format is functional. As to conditions: PC-3, 48 h. The method, boiled down: (§1)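 Cells grown in DMEM with 10% FBS at 37 °C and 5% CO2, seeded at 5 × 10^3 per well and allowed 24 h before drug. Serial dilutions from DMSO stocks applied for 48 h. MTT (2 mg/mL in PBS) added for 2 h, formazan dissolved in DMSO, absorbance read at 570 nm. GI50 interpolated by linear regression from at least three points in the 20-80% range; three independent experiments.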

Data set [2] concerns HeLa. As to the kind of experiment: Selectivity index, ratio of IC50 for human Detroit 551 cells to IC50 for human HeLa cells. The format is functional.
In data set [3] the test system is SAS. As to the kind of experiment: Cytotoxicity against human SAS cells after 48 hrs by MTT assay. In kind it is functional. The method, boiled down: as §1
Data set [4] concerns HeLa. The data set is described as follows: Cytotoxicity against human HeLa cells after 48 hrs by MTT assay. The format is functional. The method, boiled down: as §1
The species entered for data set [5] is Homo sapiens. The data set is described as follows: Inhibition of human topoisomerase 2 assessed as decrease in pBR322 mobility on agarose gel at 10 uM by electrophoresis. The method, boiled down:
(§2)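 Enzyme preincubated with compound before DNA addition; reaction run 30 min at 37 °C and stopped with SDS. Products resolved on 1% agarose, stained with ethidium bromide, quantified by densitometry.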

Data set [6] has as its system Nucleic Acid. As to the kind of experiment: Binding affinity to pBR322. In kind it is nucleic-acid assay. The following applies: Escherichia coli.
Data set [7] can be described thus: Inhibition of human topoisomerase 2 assessed as decrease in pBR322 mobility on agarose gel by electrophoresis. The method, boiled down:
as §2

A short description of data set [8]: Cytotoxicity against human BT-483 cells after 48 hrs by MTT assay. In kind it is functional. As to conditions: BT-483, 48 h. The method, boiled down: as §1
Data set [9] has as its system Detroit 551. The data set is described as follows: Selectivity index, ratio of IC50 for human Detroit 551 cells to IC50 for human SKHep cells. The format is functional.
Data set [10] has as its system A549. The data set is described as follows: Cytotoxicity against human A549 cells after 48 hrs by MTT assay. In kind it is functional. The following applies: A549, 48 h. The method, boiled down: as §1
In general terms: Formazan colour is commonly taken as a measure of viable cells.

A short description of data set [11]: Cytotoxicity against human SKHep cells after 48 hrs by MTT assay. The format is functional. The method, boiled down: as §1
Data set [12] relates to SAS. The data set is described as follows: Selectivity index, ratio of IC50 for human Detroit 551 cells to IC50 for human SAS cells. The format is functional.
Data set [13] relates to Detroit 551. As to the kind of experiment: Selectivity index, ratio of IC50 for human Detroit 551 cells to IC50 for human PC3 cells. In kind it is functional.
Data set [14] deals with Detroit 551. The data set is described as follows: Selectivity index, ratio of IC50 for human Detroit 551 cells to IC50 for human A549 cells. In kind it is functional.
Data set [15] relates to Detroit 551. As to the kind of experiment: Selectivity index, ratio of IC50 for human Detroit 551 cells to IC50 for human BT-483 cells. In kind it is functional.
Data set [16] has as its target T1, DNA topoisomerase 1 (Homo sapiens) (UniProt P11387).
T1 sequence (whole entry): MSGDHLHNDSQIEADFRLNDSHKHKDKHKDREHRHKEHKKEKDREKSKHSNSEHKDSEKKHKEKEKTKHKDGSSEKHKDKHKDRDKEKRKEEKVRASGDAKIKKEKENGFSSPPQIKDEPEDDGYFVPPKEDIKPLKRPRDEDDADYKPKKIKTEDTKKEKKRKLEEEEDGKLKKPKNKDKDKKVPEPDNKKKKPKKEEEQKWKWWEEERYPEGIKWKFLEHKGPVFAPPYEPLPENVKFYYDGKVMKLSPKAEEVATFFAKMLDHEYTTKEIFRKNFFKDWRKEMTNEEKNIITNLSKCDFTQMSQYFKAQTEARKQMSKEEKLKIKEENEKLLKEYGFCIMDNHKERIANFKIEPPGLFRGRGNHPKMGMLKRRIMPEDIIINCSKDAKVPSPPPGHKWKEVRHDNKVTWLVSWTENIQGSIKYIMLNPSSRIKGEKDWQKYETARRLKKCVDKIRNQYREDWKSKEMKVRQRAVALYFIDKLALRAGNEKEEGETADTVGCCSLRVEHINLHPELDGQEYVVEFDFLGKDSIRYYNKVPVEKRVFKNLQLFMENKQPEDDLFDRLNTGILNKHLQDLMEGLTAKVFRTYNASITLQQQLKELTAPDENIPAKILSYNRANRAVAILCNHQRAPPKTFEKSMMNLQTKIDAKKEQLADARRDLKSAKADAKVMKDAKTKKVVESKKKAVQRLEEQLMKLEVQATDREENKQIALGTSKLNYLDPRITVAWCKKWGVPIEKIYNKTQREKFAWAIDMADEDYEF
As to the kind of experiment: Inhibition of human topoisomerase 1 assessed as decrease in pBR322 mobility on agarose gel at 10 uM by electrophoresis. The method, boiled down:
as §2

For data set [17], the target named is T2, DNA topoisomerase 1 (Homo sapiens, UniProt P11387).
T2 sequence (P11387 whole entry): T1 sequence (whole entry)
As to the kind of experiment: Inhibition of human topoisomerase 1 assessed as decrease in pBR322 mobility on agarose gel by electrophoresis. The method, boiled down: as §2

Data set [18] is described as follows: Cytotoxicity against human Detroit 551 cells after 48 hrs by MTT assay. In kind it is cell-based. The method, boiled down: as §1

Structures are written as SMILES. Activity calls are given as the source filed them. The calls are words filed in the database; no cut-off is given here.

For `COc1ccc2c(c1)/C(=N\OCCCN(C)C)c1c-2c(O)nc2ccccc12`, the GI50 in [1] is 4350 nM; in data set [3] it was 3100 nM; in data set [4] (read-out: GI50), 200 nM; in [4] (read-out: pGI50 (converted)), 200 nM; in [8], 1290 nM; in data set [10] it was 630 nM. In data set [11], the GI50 is 750 nM. Further, the RatioGI50 in [2] is on record as 10.45; in [9], 2.79; in [12], 0.67; in [13] it was 0.48; in data set [14] it was 3.32; in data set [15], 1.62. For the same compound, the inhibition (commonly the share of the control response that was lost under treatment) came to 77% in [5] and 3% in data set [16]. In data set [6], the outcome was Active. Also, in data set [7], the IC50 (usually the point on the concentration scale where inhibition reaches its midpoint) turned out to be 7140 nM.

Turning to `COc1ccc2c(c1)/C(=N\OCCN(C)C)c1c-2c(N2CCNCC2)nc2ccccc12`, the RatioGI50 in [2] was 2.96; in [9], 0.9; in data set [12], 0.43; in [13], 0.59; in [14], 3.83; in [15] it was 2.47. For the same compound, the GI50 is 912 nM in data set [4] (read-out: pGI50 (converted)) and 1100 nM in data set [8]. The inhibition came to 75% in data set [5] and 56% in data set [16]. The outcome in data set [6] was Active. The figures for the IC50 in [7] and in data set [17] were 4870 nM and 8500 nM, respectively. In addition, the GI50 at 48 h in data set [18] was determined as 2720 nM.

In the case of `COc1ccc2c(c1)/C(=N\OCCN1CCCC1)c1c-2cnc2ccccc12`, the GI50 in [1] is 2320 nM; in data set [3], 1190 nM; in data set [4] (read-out: GI50) it was 450 nM; in data set [4] (read-out: pGI50 (converted)) it was 447 nM; in data set [8] it was 3110 nM; in data set [10], 1540 nM. In addition, the GI50 in [11] amounted to 1510 nM. Further, the RatioGI50 worked out at 13.98 in [2]; 4.17 in data set [9]; 5.29 in data set [12]; 2.71 in data set [13]; 4.08 in data set [14]; 2.02 in data set [15]. Besides, the inhibition came to 80% in data set [5] and 67% in data set [16]. In addition, the outcome in data set [6] was Active. Moreover, the values for the IC50 in [7] and in data set [17] were 6500 nM and 8200 nM, respectively. The GI50 at 48 h in [18] stood at 6290 nM.

In the case of `COc1ccc2c(c1)/C(=N\OCCN1CCCCC1)c1c-2c(O)nc2ccccc12`, the GI50 in data set [1] is 5740 nM; in [3], 5390 nM; in data set [4] (read-out: GI50) it was 840 nM; in data set [4] (read-out: pGI50 (converted)), 832 nM; in [8] it was 1590 nM; in data set [10] it was 6950 nM. This compound also returned a GI50 in data set [11] of 4280 nM. Moreover, the RatioGI50 came to 8.93 in [2]; 1.75 in [9]; 1.39 in data set [12]; 1.31 in [13]; 1.08 in [14]; 4.72 in [15]. Also, the inhibition in data set [5] and in data set [16] was 0% throughout. Also, the result in data set [6] was Active. Further, the half-inhibitory concentration (IC50) in [7] was above 100000 nM.

Take `COc1ccc2c(c1)/C(=N\OCCN1CCCC1)c1c-2c(N2CCNCC2)nc2ccccc12`: the GI50 in data set [1] was 3370 nM; in data set [3], 2430 nM; in data set [4] (read-out: GI50), 570 nM; in data set [4] (read-out: pGI50 (converted)), 575 nM; in [8], 1430 nM; in data set [10], 500 nM. In data set [11], this compound displayed a GI50 of 680 nM. Besides, the RatioGI50 in [2] turned out to be 2.58; in data set [9], 2.16; in data set [12] it was 0.6; in data set [13], 0.44; in [14], 4.63; in data set [15], 1.03. The inhibition in data set [5] was determined as 74%; in data set [16], 48%. In data set [6], the result was Active. Further, the IC50 was determined as 6440 nM in data set [7] and 12800 nM in data set [17]. The compound further registered a GI50 at 48 h in data set [18] of 1470 nM.

Take `COc1ccc2c(c1)/C(=N\OCCN(C)C)c1c-2cnc2ccccc12`: the GI50 in [1] is 1890 nM; in [3], 1140 nM; in data set [4] (read-out: GI50), 420 nM; in [4] (read-out: pGI50 (converted)), 417 nM; in data set [8], 3610 nM; in [10], 1300 nM. Also, the GI50 in data set [11] stood at 1200 nM. In addition, the RatioGI50 in [2] came out at 16.31; in data set [9] it was 5.71; in [12], 6.01; in [13], 3.62; in [14], 5.27; in data set [15], 1.9. Also, the inhibition in data set [5] was found to be 75%; in [16], 82%. The result in data set [6] was Active. For the same compound, the IC50 is 6700 nM in [7] and 7200 nM in data set [17]. The compound further showed a GI50 at 48 h in [18] of 6850 nM.

Regarding `COc1ccc2c(c1)/C(=N\OCCN1CCCCC1)c1c-2c(N2CCNCC2)nc2ccccc12`, the RatioGI50 came to 2.95 in data set [2]; 1.46 in data set [9]; 0.4 in [12]; 0.41 in [13]; 2.64 in [14]; 0.57 in data set [15]. For the same compound, the results for the GI50 in data set [4] (read-out: pGI50 (converted)) and in data set [8] were 776 nM and 4030 nM, respectively. The inhibition in data set [5] worked out at 68%; in data set [16] it was 45%. Moreover, the result in data set [6] was Active. The IC50 in data set [7] came to 8000 nM; in data set [17], 11500 nM. Besides, in [18], the GI50 at 48 h was determined as 2300 nM.

With `COc1ccc2c(c1)/C(=N\OCCCN(C)C)c1c-2c(N2CCNCC2)nc2ccccc12`, the RatioGI50 is recorded as 7.49 in [2]; 0.94 in data set [9]; 0.56 in data set [12]; 0.52 in [13]; 7.29 in data set [14]; 2.02 in data set [15]. Further, the GI50 is 372 nM in data set [4] (read-out: pGI50 (converted)) and 1370 nM in [8]. The inhibition in data set [5] was found to be 88%; in data set [16] it was 70%. The result in data set [6] was Active. For the same compound, the IC50 in [7] was 4050 nM; in [17] it was 6600 nM. Also, the GI50 at 48 h in data set [18] was 2770 nM.

As to `COc1ccc2c(c1)/C(=N\OCCN1CCOCC1)c1c-2c(N2CCNCC2)nc2ccccc12`, the GI50 in data set [1] is 6470 nM; in data set [3] it was 6930 nM; in data set [4] (read-out: GI50) it was 780 nM; in data set [4] (read-out: pGI50 (converted)), 776 nM; in [8] it was 3750 nM; in data set [10] it was 2200 nM. Moreover, the GI50 in [11] came out at 980 nM. In addition, the RatioGI50 in data set [2] amounted to 3.33; in data set [9] it was 2.65; in [12], 0.38; in [13], 0.4; in [14], 1.18; in [15], 0.69. The inhibition was determined as 100% in data set [5] and 40% in [16]. The figures for the IC50 in data set [7] and in data set [17] were 5970 nM and 13000 nM, respectively. The GI50 at 48 h in [18] was 2600 nM.
